Assay results gathered from unrelated publications.
TPR: Trypanothione reductase (TPR, Trypanosoma cruzi, UniProt P28593)
CHRM5: Muscarinic acetylcholine receptor M5 (CHRM5, Homo sapiens, UniProt P08912)
BCHE: Cholinesterase (BCHE, Homo sapiens, UniProt P06276)
PROK: Proteinase K (PROK, Engyodontium album, UniProt P06873)

Compound	target	observed	mode	technique	pH	measurement	result
CC1=NCCc2c1[nH]c1cc(O)ccc21	Tyrosine-protein phosphatase non-receptor type 12 (PTPN12, Homo sapiens, UniProt Q05209)	enzyme activity	inhibitor	fluorescence	–	IC50	35 µM
C[C@H](NC(=O)Cc1ccccc1)C(=O)N[C@H](Cc1c[nH]c2ccccc12)C(=O)NCCc1ccccc1	Bombesin receptor subtype-3 (Brs3, Mus musculus, UniProt O54798)	calcium signal	agonist	fluorescence	–	EC50	0.0333 µM
CNC1CC(c2ccc(Cl)c(Cl)c2)c2ccccc21 (stereo not drawn)	TPR	enzyme activity	inhibitor	absorbance	–	IC50	7.26 µM
Cn1cc(-c2cccc(N3CCc4c(sc5c4CC(C)(C)C5)C3=O)c2CO)cc(Nc2ccncn2)c1=O	Tyrosine-protein kinase Fgr (FGR, Homo sapiens, UniProt P09769)	enzyme activity	inhibitor	FRET	–	Ki	> 1.11 µM
CC(C)C(Nc1nc(Cl)nc2c1ncn2[C@H]1[C@H](O)[C@H](O)[C@]2(CO)C[C@H]12)C(C)C	CHRM5	ligand displacement	–	radioligand	–	Ki	> 6.3 µM
C[C@H]1COC2=C1C(=O)C(=O)c1c2ccc2c1CCCC2(C)C	BCHE	enzyme activity	inhibitor	–	–	Ki	> 100 µM
C=CCn1c2cc(OC(=O)CCCCN3CCN(Cc4cccc(C)c4)CC3)ccc2c2ccnc(C)c21	BCHE	enzyme activity	inhibitor	Ellman	–	IC50	0.251 µM
C/C=C1\NC(=O)[C@@H](NC(=O)[C@@H](NC(=O)C/C(=C/Cl)CC)C(C)C)[C@@H](C)OC(=O)[C@H](C(C)C)NC(=O)[C@H](Cc2ccc(O)cc2)N(C)C(=O)[C@H](Cc2ccccc2)N2C(=O)[C@H](CC[C@H]2O)NC1=O	PROK	enzyme activity	inhibitor	fluorescence	–	IC50	> 5 µM
Cc1cc(C)c2[nH]c(=O)c(CN(CCO)C(=S)Nc3ccc(N4CCOCC4)cc3)cc2c1	Beta-glucuronidase (uidA, Escherichia coli, UniProt P05804)	enzyme activity	inhibitor	–	–	EC50	3.1 µM
[O-]/[N+](=C\c1ccc2cccc(O)c2n1)Cc1ccccc1	BCHE	enzyme activity	inhibitor	–	pH 7	Ki	0.0043 µM
O=C(O)c1ccccc1-c1c2cc(Br)c(=O)cc-2oc2[c]([Hg+])c(O)c(Br)cc12	PROK	binding	–	ITC	–	Kd	~3000 µM
Nc1c2c(nc3ccccc13)CCCC2	Ribosyldihydronicotinamide dehydrogenase [quinone] (NQO2, Homo sapiens, UniProt P16083)	enzyme activity	inhibitor	absorbance	–	IC50	3 µM
O=c1c2ccccc2[se]n1-c1ccccc1	TPR	enzyme activity	inhibitor	absorbance	–	IC50	1.36 µM
CC(C)(O)[C@@H](Nc1nc(Cl)nc2c1ncn2[C@H]1[C@H](O)[C@H](O)[C@]2(CO)C[C@H]12)C1CC1	CHRM5	ligand displacement	–	radioligand	–	Ki	2.73 µM
[O]=[V]([OH])([OH])[OH]	Tyrosyl-DNA phosphodiesterase 2 (TDP2, Homo sapiens, UniProt O95551)	enzyme activity	inhibitor	absorbance	–	IC50	40000 µM
